Experimental data: PubChem BioAssay AID588627 (Johns Hopkins Ion Channel Center, 2011)
Among all 310,000 compounds or so, about 1,400 (0.45%) were called active.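 Rule for the calls: active = calcium response B-score plate-corrected fluorescence ratio at least 3 library SD, with starting fluorescence B-score inside 5 SD; inactive = the rest.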 For the sample, actives were picked, then their nearest neighbours and some compounds at random.

What follows are compounds tested against Mas-related G-protein coupled receptor member X1 (Homo sapiens) (UniProt Q96LB2) (assay: MrgX1 activation via calcium signaling – HEK293 cells, Fluo-4 calcium flux, primary screen (AID 588627;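 for B-score: B-score of the peak-minus-trough calcium fluorescence change over baseline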)). Details: Fluo-4 calcium fluorescence, agonist mode, at 10 µM; hits give high values.
Mas-related G-protein coupled receptor member X1 (Homo sapiens), sequence (Q96LB2 whole entry, looked up): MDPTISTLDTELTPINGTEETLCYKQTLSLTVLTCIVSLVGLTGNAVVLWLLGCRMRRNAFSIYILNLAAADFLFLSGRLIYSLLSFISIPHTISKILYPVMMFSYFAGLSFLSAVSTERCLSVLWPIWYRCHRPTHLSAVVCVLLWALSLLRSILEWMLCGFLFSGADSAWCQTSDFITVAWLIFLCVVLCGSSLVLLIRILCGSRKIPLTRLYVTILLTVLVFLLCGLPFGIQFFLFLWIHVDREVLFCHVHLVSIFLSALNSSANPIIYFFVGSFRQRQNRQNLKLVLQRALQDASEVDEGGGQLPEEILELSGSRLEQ
Summary of the method: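 Test system: Stable human MrgX1 HEK293 cell line | Schedule: Overnight plating before 1 h dye loading | Read-out basis: Baseline-normalised fluorescence change ratio, B-scored | Detection: Kinetic calcium dye fluorescence, Fluo-4 NW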

| Compound | B-score |
| --- | --- |
| COc1ccc(Nc2ncc(C(=O)N3CCN(c4ccccc4OC)CC3)c3ccccc23)cc1 | inactive |
| S=c1[nH]nc(NCCc2ccccc2)s1 | inactive |
| CC(C)=CCc1c(O)c(CC=C(C)C)c2occ(-c3ccc(O)cc3)c(=O)c2c1O | 29.8 (active) |
| CCOc1ccc(NC(=O)c2ccc(NC(=O)CN3C(=O)C(=O)N(CC(C)C)C3=O)cc2)cc1 | inactive |
| COc1ccc(CCNC(=O)C(=O)NCC2OCCN2S(=O)(=O)c2ccc(F)cc2)cc1OC (stereo unspecified) | inactive |
| O=C1C(=O)N(c2ccccc2)c2ccccc21 | 29.6 (active) |
| CCC(=O)c1cn(CCOc2ccccc2OC)c2ccccc12 | inactive |
| O=C(Nc1ccccc1N1CCOCC1)c1ccc(OCc2cscn2)cc1 | inactive |
| CC(C[N+](C)(C)C)OC(N)=O (stereo unspecified) | 36.5 (active) |
| N#Cc1cc([N+](=O)[O-])ccc1NCC1CCCO1 (stereo unspecified) | inactive |
| Cc1ccc(CSCC2Nc3ccc(C(=O)N4CCN(c5ccc(F)cc5)CC4)cc3NC2=O)cc1 (stereo unspecified) | inactive |
| O=C(NC1CCCCC1)c1ccc(-c2ccc(Cl)cc2)o1 | inactive |
| Cc1ccc(OCC(=O)NC(C)c2ccccc2)cc1C (stereo unspecified) | inactive |
| O=C(N/N=C/c1cc(Cl)cc([N+](=O)[O-])c1O)C(O)(c1ccccc1)c1ccccc1 | 36.2 (active) |
| C/C(=C\c1ccco1)C1Nc2cccc3cccc(c23)N1 | inactive |
| O=C(c1cc(C(=O)N2CCN(c3ccc(F)cc3)CC2)cc([N+](=O)[O-])c1)N1CCN(c2ccc(F)cc2)CC1 | inactive |
| COc1ccccc1NC(=O)C1=C(C)Nc2nnnn2C1c1cccc(Br)c1 (stereo unspecified) | inactive |
| O=C(O)c1ccc(/C=C2\SC(=S)N(NC(=O)c3ccc(Br)cc3)C2=O)cc1 | inactive |
| CN1CCN(/N=C/c2ccc(-c3ccc([N+](=O)[O-])cc3)o2)CC1 | 31.5 (active) |
| CN(Cc1ccccc1)C(=O)CCc1ccccc1 | inactive |
| CC(C)(C)SCCNC(=O)c1cccc([N+](=O)[O-])c1 | inactive |
| Cc1ccnc(SCC(N)=O)n1 | inactive |
| CC(=O)Nc1nc2c(s1)C(=O)NCC(C)(C)C2 | inactive |
| C/C=C/c1ccc(OCC(=O)OCC(=O)Nc2c(C)nn(-c3ccccc3)c2C)c(OC)c1 | inactive |
| CCCOc1ccc(C2c3c(oc4cc(C)c(C)cc4c3=O)C(=O)N2CCCN2CCOCC2)cc1 (stereo unspecified) | inactive |
| CCOc1ccc(S(=O)(=O)N2CCC(C(=O)OCc3ccc(OC)cc3)CC2)cc1 | inactive |

| Compound | B-score |
| --- | --- |
| O=C(NCCN1CCOCC1)c1cc(-c2cccs2)nc2ccccc12 | inactive |
| COC(=O)CNC(c1ccccc1Cl)c1cc(Br)ccc1NC(=O)CCN1CCOCC1 (stereo unspecified) | inactive |
| Cc1n[nH]c(=O)c2c1nnn2Cc1ccc(F)cc1 | inactive |
| Cc1ccsc1C1C(C#N)=C(N)OC2=C1C(=O)CC(C)(C)C2 (stereo unspecified) | inactive |
| O=c1nc2s/c(=C\c3ccco3)c(=O)n2nc1Cc1ccccc1 | inactive |
| Fc1ccc2[nH]c3c(N4CCSCC4)ncnc3c2c1 | 29.1 (active) |
| CCN(CC)C(=O)C1CCC(C)(C(=O)O)C1(C)C (stereo unspecified) | inactive |
| CCCc1nc2c(c(=O)c3ccccc3n2C)c(=O)n1C1CCCCCC1 | 63 (active) |
| CC(C)Oc1ccc(CCC(=O)NNC(=S)NCc2ccccc2)cc1 | inactive |
| CCCc1[nH]nc2c1C(C1CC=CCC1)C(C#N)=C(N)O2 (stereo unspecified) | inactive |
| Cc1ccc(CNC(=O)c2c(-c3ccccc3)noc2C)cc1 | inactive |
| CCCCCC(=O)NC(=S)NNC(=O)c1ccc([N+](=O)[O-])cc1 | inactive |
| CCCCn1c(N)c(N(CC(C)C)C(=O)CSc2ccc([N+](=O)[O-])cc2)c(=O)[nH]c1=O | inactive |
| CC(C)OC(=O)CN1C(=O)C(=O)c2ccccc21 | inactive |
| Cc1nc(N)nc(SCc2ccc([N+](=O)[O-])cc2)c1N | inactive |
| COc1ccc(OC)c(C(=O)c2ccc(Cl)cc2)c1 | 29.4 (active) |
| CC(C)CCN1NC2(CCC(C)CC2)NC1=S (stereo unspecified) | inactive |
| CCN(CC)c1ccc(C(=O)NNC(=O)CCc2nc3ccccc3c(=O)[nH]2)cc1 | inactive |
| COC1(C2=NCCN2)COc2ccccc2O1 (stereo unspecified) | inactive |
| Cn1c(=O)c2cc(S(=O)(=O)NCCC(=O)Nc3ccc(F)cc3F)ccc2n(C)c1=O | inactive |
| O=C1CCCc2c1nc(-c1cccc(Cl)c1)n2O | inactive |
| O=C(NC(Cc1ccccc1)C(=O)N1CCCC(C(F)(F)F)C1)c1ccccc1 (stereo unspecified) | inactive |
| COC(=O)c1ccc(COC(=O)C2CCN(S(=O)(=O)c3c(Cl)cccc3Cl)CC2)o1 | 28.7 (active) |
| O=C(NCCCN1CCN(c2ccc(F)cc2)CC1)Nc1ccc([N+](=O)[O-])cc1 | inactive |
| Cc1c2cnn(CC(=O)NCCCN3CC(C)CC(C)C3)c(=O)c2c(C)n1Cc1ccc(Cl)cc1 (stereo unspecified) | inactive |
